Active and inactive are the calls of the source. No cut-off for these calls is given here.
Experiments:
[1] = Toxicity in AlCl3-induced Sprague-Dawley rat assessed as reduction in serum albumin level at 5 mg/kg, po after 28 days by automated analyser; assay type: organism-based; conditions: in vivo, 672 h, time 28 day
Summary of the method: (§1)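 Under isoflurane, retro-orbital blood was collected into non-heparinized tubes after the 28-day AlCl3 model with oral dosing. Serum % albumin and total protein were measured on an automated clinical chemistry analyser.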

[2] = Toxicity in AlCl3-induced Sprague-Dawley rat assessed as intestine lesion index at 5 mg/kg, po after 28 days by H and E staining based microscopic method; assay type: organism-based; conditions: in vivo, 672 h, time 28 day
Summary of the method: (§2)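 Gastrointestinal damage in AlCl3-model rats, 28 days of oral dosing. Stomach and intestines were washed in cold PBS 0.01 M pH 7.4 and fixed 24 h in 10% neutral buffered formalin. After a 70% ethanol wash, haemorrhagic damage was measured by digital vernier caliper for the lesion index. HE-stained sections examined microscopically.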

[3] = Toxicity in AlCl3-induced Sprague-Dawley rat assessed as reduction in total protein level at 5 mg/kg, po after 28 days by automated analyser; assay type: organism-based; conditions: in vivo, 672 h, time 28 day; summary of the method: as §1
[4] = Toxicity in AlCl3-induced Sprague-Dawley rat assessed as reduction in HCT level at 5 mg/kg, po after 28 days by automated haematology analyser; assay type: organism-based; conditions: in vivo, 672 h, time 28 day
Summary of the method: (§3)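 On day 29 of the AlCl3 model (28 days of oral dosing), blood was drawn from the retro-orbital sinus under isoflurane into heparinized tubes. Haemoglobin and haematocrit were measured on a haematology analyser.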

Rattus norvegicus [5] = test: Antialzheimer activity against AlCl3-induced Sprague-Dawley rat assessed as reduction in hippocampal neuronal degeneration at 5 mg/kg, po after 28 days by H and E staining based microscopic method; assay type: functional, organism-based; conditions: time 28.0 day
Summary of the method: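 Hippocampal neuronal degeneration. After 28 days of oral dosing in 0.2% agar with daily AlCl3 4.2 mg/kg i.p., brain sections were HE-stained and hippocampal regions examined at 100X.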

[6] = Toxicity in AlCl3-induced Sprague-Dawley rat assessed as stomach lesion index at 5 mg/kg, po after 28 days by H and E staining based microscopic method; assay type: organism-based; conditions: in vivo, 672 h, time 28 day; summary of the method: as §2
[7] = Toxicity in AlCl3-induced Sprague-Dawley rat assessed as reduction in HGB level at 5 mg/kg, po after 28 days by automated haematology analyser; assay type: organism-based; conditions: in vivo, 672 h, time 28 day; summary of the method: as §3
Rattus norvegicus [8] = test: Antiinflammatory activity in Sprague-Dawley rat chronic model of formalin-induced paw edema assessed as inhibition of rat paw edema at 50 mg/kg, po pre treated for 1 hr followed by formalin-stimulation and measured after 5 day by plethysmometeric method relative to control; assay type: functional; conditions: 120 h
Summary of the method: (§4)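 Chronic paw edema. Oral pre-dose in 0.2% agar; after 1 h, 0.1 mL 2% formalin in saline injected into the left hind sub-plantar paw, repeated on 5 consecutive days. Paw volume by plethysmometer. % inhibition of edema size relative to disease control, days 1–5. n = 6, mean ± SEM, one-way ANOVA with Tukey's test.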

Rattus norvegicus [9] = test: Antiinflammatory activity in Sprague-Dawley rat chronic model of formalin-induced paw edema assessed as inhibition of rat paw edema at 50 mg/kg, po pre treated for 1 hr followed by formalin-stimulation and measured after 3 days by plethysmometeric method relative to control; assay type: functional; conditions: 72 h, time 3 day; summary of the method: as §4
Rattus norvegicus [10] = test: Antiinflammatory activity in Sprague-Dawley rat chronic model of formalin-induced paw edema assessed as inhibition of rat paw edema at 50 mg/kg, po pre treated for 1 hr followed by formalin-stimulation and measured after 4 days by plethysmometeric method relative to control; assay type: functional; conditions: 96 h, time 4 day; summary of the method: as §4
Rattus norvegicus [11] = test: Antiinflammatory activity in Sprague-Dawley rat acute model of carrageenan-induced paw edema assessed as inhibition of rat paw edema at 50 mg/kg, po pre treated for 1 hr followed by carrageenan-stimulation and measured after 3 hrs by plethysmometeric method relative to control; assay type: functional; conditions: time 4 hrs
Summary of the method: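 SD rats of either sex, 150–200 g, n = 6, dosed orally in 0.2% agar suspension. After 1 h, 0.1 mL 1% carrageenan in saline injected into the left hind sub-plantar paw. Paw volume measured by mercury plethysmometer before and 3 h after injection. % edema inhibition calculated. Mean ± SEM.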

Rattus norvegicus [12] = test: Antiinflammatory activity in Sprague-Dawley rat chronic model of formalin-induced paw edema assessed as inhibition of rat paw edema at 50 mg/kg, po pre treated for 1 hr followed by formalin-stimulation and measured after 1 day by plethysmometeric method relative to control; assay type: functional; conditions: 24 h; summary of the method: as §4
Rattus norvegicus [13] = test: Antiinflammatory activity in Sprague-Dawley rat chronic model of formalin-induced paw edema assessed as inhibition of rat paw edema at 50 mg/kg, po pre treated for 1 hr followed by formalin-stimulation and measured after 2 days by plethysmometeric method relative to control; assay type: functional; conditions: 48 h, time 2 day; summary of the method: as §4

Cc1cnc(NC(=O)C2=C(O)c3ccccc3S(=O)(=O)N2C)s1 [MELOXICAM]
Activity [1]: Non-Toxic
Activity_index [2]: 29.15 mm
Activity [3]: Toxic
Activity [4]: Toxic
Activity (Rattus norvegicus [5]): Active
Activity_index [6]: 12.19 mm
Activity [7]: Toxic

Cc1ccn2c(C(=O)c3cnc(N)s3)cnc2c1
inhibition in vivo at 50 mg/kg (Rattus norvegicus [8]): 18%
inhibition in vivo at 50 mg/kg (Rattus norvegicus [9]): 36%
inhibition in vivo at 50 mg/kg (Rattus norvegicus [10]): 23%
inhibition in vivo at 50 mg/kg (Rattus norvegicus [11]): 77%
inhibition in vivo at 50 mg/kg (Rattus norvegicus [12]): 30%
inhibition in vivo at 50 mg/kg (Rattus norvegicus [13]): 24%

Nc1ncc(C(=O)c2cnc3ccccn23)s1
inhibition in vivo at 50 mg/kg (Rattus norvegicus [11]): 33%

CN(C)c1nc(N)sc1C(=O)c1cnc2ccccn12
inhibition in vivo at 50 mg/kg (Rattus norvegicus [11]): 32%

Cc1cccn2c(C(=O)c3cnc(N)s3)cnc12
inhibition in vivo at 50 mg/kg (Rattus norvegicus [11]): 31%

Reference: ChEMBL document CHEMBL4732250, “Investigations on substituted (2-aminothiazol-5-yl)(imidazo[1,2-a]pyridin-3-yl)methanones for the treatment of Alzheimer's disease” (Bioorg Med Chem, 2021)
